Assay results reported in ChEMBL document CHEMBL1135922, “A common mechanism underlying promiscuous inhibitors from virtual and high-throughput screening” (J Med Chem, 2002).

Assay: Aggregates forming ability by dynamic light scattering(DLS).
Method in brief: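 Compound from 10 mM DMSO stock diluted into filtered KPi (5, 50 or 500 mM); dynamic light scattering at 90° detector angle, 25 °C, argon-ion laser at 514.4 nm (helium-neon 632.8 nm for dyes absorbing at 514.4 nm). Mean particle diameter by cumulant analysis; scattering intensity recorded. Each value from four or more independent measurements.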

Compound	DLS Concentration [µM]
OB(O)c1cc2ccccc2s1	100
Oc1ccc(-c2csc(Nc3ccc(F)cc3F)n2)cc1O	300
O=C1C(I)=CC(=C(c2cc(I)c(O)c(I)c2)c2ccccc2C(=O)O)C=C1I	10
O=C(O)c1cc(-c2ccc(Cl)cc2)nc(-c2ccc(-c3ccccc3)cc2)c1	80
CC(C)(C)c1cc(/C=C2/C(=O)Nc3ncccc32)cc(C(C)(C)C)c1O	10
CC(C)(C)c1ccc(-c2cc(C(=O)O)cc(-c3ccc(Cl)c(Cl)c3)n2)cc1	50
O=C(N/N=C/c1ccccc1O)C(=O)N/N=C/c1ccccc1O	10
O=C1OC2(c3cc(I)c(O)c(I)c3Oc3c2cc(I)c(O)c3I)c2c(Cl)c(Cl)c(Cl)c(Cl)c21	500
O=C1Nc2ccccc2/C1=C\c1ccc2c(c1O)CCCC2	40
Nc1c(/N=N/c2ccc(-c3ccc(/N=N/c4cc(S(=O)(=O)O)c5ccccc5c4N)cc3)cc2)cc(S(=O)(=O)O)c2ccccc12	750
COC1CC[C@@]2(C)[C@@H](CC[C@@H]3[C@@H]2[C@@H](O)C[C@]2(C)[C@@H](NCCN)CC[C@@H]32)C1 (stereo not given in full)	100
CN(C)c1ccc(/C=C2/C(=O)Nc3ccccc32)cc1	30
O=C1C2C(C(=O)N1Nc1ccc([N+](=O)[O-])cc1[N+](=O)[O-])[C@@]1(Cl)C(Cl)=C(Cl)[C@]2(Cl)C1(Cl)Cl (stereo not given in full)	15
O=C(Nc1nnc(Sc2nc3cc(Cl)ccc3s2)s1)c1cccs1	15
O=S(=O)(O)c1cccc2cccc(Nc3ccccc3)c12	1000
COc1ccc2c(c1)CC[C@@H]1[C@@H]2CC[C@]2(C)[C@@H](NCCCc3ccccc3)CC[C@@H]12	100
O=C(O)c1cc(-c2ccc(Cl)cc2)nc(-c2ccc(Sc3ccc(Cl)cc3)cc2)c1	50
Oc1ccc(/N=N/c2cccc(Br)c2)cc1	500
Oc1oc(/C=N/c2ccc(Oc3ccccc3)cc2)c2ccccc12	100
O=C(O)COc1ccc(/N=N/c2ccc3cc(Br)ccc3c2O)cc1	20
Cc1ccc(-c2cc(C(=O)O)cc(-c3ccc4ccccc4c3)n2)cc1	500
CC(C)CC(Oc1ccc(OC(=O)c2cc(-c3ccc(Cl)cc3)nc(-c3ccc(Cl)cc3)c2)cc1)C(=O)O (stereo not given)	50
CCCCCCC(Oc1ccc(S(=O)(=O)c2ccc(OCc3ccccc3)cc2)cc1)C(=O)O (stereo not given)	500
O=C1Nc2ccccc2/C1=C/c1ccc(-c2cccs2)s1	20
CCCCc1ccc(-c2cc(C(=O)O)cc(-c3ccc(Cl)cc3)n2)cc1	50
Cc1cc(Cl)cc2c1C(=O)/C(=C1/Sc3cc(Cl)cc(C)c3C1=O)S2	20
CC(C)c1ccc(/C=C2/C(=O)Nc3ccccc32)cc1	10
C(=C1c2ccccc2-c2ccccc21)C1CCCNC1 (stereo not given)	100
Oc1ccc(/N=N/c2ccc(Br)cc2)cc1	10
COc1ccc2c(c1)CC[C@@H]1[C@@H]2CC[C@]2(C)[C@@H](NCCNc3ccc([N+](=O)[O-])cn3)CC[C@@H]12	40
